# Compounds with a hit are over-represented: about 3.4% of the library has one in this group of screens.
# ROMK mod: ROMK potassium channel modulators, primary screen, cell-based, thallium flux, MLSMR library; hit rate 2% among 130,000; ATP-sensitive inward rectifier potassium channel 1 (Homo sapiens), P48048; Tet-inducible ROMK, thallium flux fluorescence; actives lie on both sides; B-score at 10 µM;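 active = signal ratio slope over the read window, or its plate-corrected B-score, at least 3 SD from the plate mean, either direction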;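 note: B-score of the F/F0 ratio slope over 7 to 12 s after thallium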
# MDM2 E3 inh: MDM2-luciferase reporter signal enhancers, primary screen, MDM2 E3 ligase inhibitor project, cell-based, luminescence, 1536-well. E3 ubiquitin-protein ligase Mdm2 (Homo sapiens), Q00987. cell-based MDM2 ubiquitination luciferase reporter, 2 h; 0 = plate control, 100 = twice control, blank-subtracted. signal enhancement, % at 5 µM. hit rate 0.11% among 210,000;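 active = signal enhancement of 30% or more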;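 note: luminescence tracks abundance of the self-degrading MDM2-luciferase fusion protein; higher signal means inhibition of MDM2 E3 ligase activity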
#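 Assay system: stable mammalian line carrying autodegrading MDM2–luciferase fusion reporter; Input: 2000 cells in each well; Compound dosing: single-point 5 µM; Schedule: 2 h compound exposure at 37 °C; Signal: SteadyLite luciferase luminescence after 15 min room-temperature reagent incubation; Evaluation: % luminescence enhancement versus blank-corrected plate control mean; Benchmarks: plate controls and plate blanks.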
# DTT redox prof: compounds producing H2O2 with reducing agent – biochemical, NIH compound library profiling, artefact control for MLSCN library redox annotation, primary screen | DTT-dependent redox cycling H2O2, phenol red/HRP absorbance; 100% = 100 µM peroxide control, 0% = buffer | activation, % at 10 µM | hit rate 0.03% among 200,000;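 active = activation of at least 50% relative to the plate's high and low controls in the primary single-dose screen; inactive = activation below 50%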;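 note: compound incubated with DTT at 0.8 mM final as the reducing agent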
# PKD1 inh: inhibitors of human PKD1 kinase, biochemical, fluorescence polarization | Serine/threonine-protein kinase D1 (Homo sapiens), Q15139 | PKD1 kinase fluorescence polarization assay | inhibition, % (test concentration not listed) | hit rate 0.056% among 200,000; in the data active = inhibition above about 50%
# Target sequence (Q15139 whole entry, looked up): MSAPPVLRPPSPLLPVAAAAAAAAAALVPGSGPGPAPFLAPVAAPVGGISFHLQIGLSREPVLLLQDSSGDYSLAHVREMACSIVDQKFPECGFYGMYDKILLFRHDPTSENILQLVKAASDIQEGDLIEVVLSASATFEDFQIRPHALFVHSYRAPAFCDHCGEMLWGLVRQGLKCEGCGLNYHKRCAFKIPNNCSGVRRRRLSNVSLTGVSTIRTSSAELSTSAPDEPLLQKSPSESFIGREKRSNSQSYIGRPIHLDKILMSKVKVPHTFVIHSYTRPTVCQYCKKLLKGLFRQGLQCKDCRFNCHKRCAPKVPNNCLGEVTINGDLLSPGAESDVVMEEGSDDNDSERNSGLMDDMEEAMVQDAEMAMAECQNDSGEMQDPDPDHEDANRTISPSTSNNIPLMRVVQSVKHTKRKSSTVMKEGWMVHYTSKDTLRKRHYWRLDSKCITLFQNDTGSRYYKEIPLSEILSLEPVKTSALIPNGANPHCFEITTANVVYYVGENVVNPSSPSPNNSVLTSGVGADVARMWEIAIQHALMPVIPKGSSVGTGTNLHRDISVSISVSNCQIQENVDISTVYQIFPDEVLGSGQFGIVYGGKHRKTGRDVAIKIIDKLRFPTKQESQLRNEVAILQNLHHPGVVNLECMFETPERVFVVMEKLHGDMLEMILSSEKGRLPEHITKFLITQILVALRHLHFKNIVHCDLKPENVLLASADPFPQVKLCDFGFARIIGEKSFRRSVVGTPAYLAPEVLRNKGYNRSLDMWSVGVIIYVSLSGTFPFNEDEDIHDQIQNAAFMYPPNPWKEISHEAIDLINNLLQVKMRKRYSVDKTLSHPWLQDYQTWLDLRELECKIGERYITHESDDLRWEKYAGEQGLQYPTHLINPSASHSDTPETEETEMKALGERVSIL
# p97 inhibitor: inhibitors of human p97 ATPase, primary screen, biochemical | Transitional endoplasmic reticulum ATPase (Homo sapiens), P55072 | hit rate 0.42% among 220,000 | inhibition, % at 8 µM | recombinant p97 ATPase, Kinase-Glo ATP luminescence, 3 h | AID 1481, 2009; in the data active = inhibition above about 15%;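 note: 0% = DMSO vehicle and 100% = wells lacking enzyme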
# Cl transport mod: KCC2 cotransporter modulators, thallium flux, primary screen, cell-based, HEK293 KCC2, FluoZin-2 fluorescence, MLSMR. Solute carrier family 12 member 5 (Homo sapiens), Q9H2X9. KCC2 cells, thallium flux FluoZin-2 fluorescence. B-score of Tl+ flux slope (higher = more flux/activation; lower = inhibition) at 10 µM. hit rate 2.2% among 190,000;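 active = thallium flux slope and its plate-corrected score both differing from the plate sample mean at a set confidence after two filtering rounds, in either direction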;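 note: slope of fluorescence scaled to starting intensity during 10 to 20 s after thallium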
# KCC2 secondary: KCC2 modulators in sodium-free buffer, confirmation, cell-based, HEK293 KCC2, thallium flux, secondary assay; hit rate 15% among 3,700; normalised thallium flux (F/F0 slope) at 10 µM; AID 1713, 2009; shares compounds with Cl transport mod; FluoZin2 fluorescence; hits give high values;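 active = thallium flux slope above the same plate's solvent-only control mean plus 3 SD; inconclusive = the two replicate wells disagree; inactive = no significant difference from solvent-only control wells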
# KCC2 bumet counter: thallium flux persisting under bumetanide in KCC2 cells, confirmation, counter-screen for KCC2 modulator project, cell-based, HEK293 KCC2, FluoZin2, secondary assay 3 | shares compounds with Cl transport mod | normalized thallium flux at 10 µM | hit rate 49% among 3,700 | HEK293-KCC2 + bumetanide/ouabain; hits give high values;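 active = thallium entry rate above the same plate's blocked-transporter control wells by more than 3 SD; inconclusive = the two repeat wells disagree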;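 note: raw slope of fluorescence over initial fluorescence between 10 and 20 s after thallium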
# KCC2 sec2: KCC2 modulators without ouabain present, confirmation, cell-based, HEK293 KCC2, thallium flux, FluoZin2, secondary assay 2; shares compounds with Cl transport mod; thallium flux FluoZin2 fluorescence; actives lie on both sides; F/F0 rise rate, 10–20 s post-thallium; normalized thallium flux at 10 µM; hit rate 23% among 3,700;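 active = thallium flux slope more than 3 SD above or below the plate's solvent-only control mean, mostly below; inconclusive = the two repeat wells disagreed; inactive = no significant shift from solvent-only controls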;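 note: raw slope with 0.1% DMSO as baseline and bumetanide as block control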
# HEK293 Tl flux: thallium flux modulation in parental HEK cells, confirmation, counter-screen for KCC2 modulator project, cell-based, counterscreen 1 | shares compounds with Cl transport mod | HEK293 parental cells, thallium flux FluoZin2, ouabain; baseline-ratio fluorescence slope, 10–20 s after thallium | thallium flux rate (normalised fluorescence) at 10 µM | hit rate 46% among 3,700;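 active = thallium flux rate significantly above the same plate's solvent-only control wells, beyond their mean plus 3 SD; inconclusive = the two replicate wells gave conflicting results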
# KCC2 retest ouab: KCC2 inhibitors and activators, ouabain retest, confirmation, HEK-KCC2 cells. shares compounds with Cl transport mod. HEK293-KCC2, thallium flux FluoZin2 fluorescence; bidirectional: low = inhibitor, high = activator. raw Tl+ flux slope (below DMSO = inhibition, above = activation) at 10 µM. hit rate 48% among 3,700;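 active = thallium flux slope beyond 3 SD from same-plate DMSO control mean in most replicates, usually higher, sometimes lower; inconclusive = repeat tests gave conflicting results; inactive = no significant difference from controls in most replicates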;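 note: slope of initial-normalized fluorescence between seconds 10 and 20 after thallium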
# HEK293 Tl flux2: native HEK Tl+ uptake effects, second counter-screen – HEK cells, counterscreen 2, counter-screen for KCC2 modulator project, confirmation; HEK293 parental, thallium flux FluoZin-2 fluorescence slope; thallium flux slope at 10 µM; hit rate 33% among 3,700; shares compounds with Cl transport mod;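 active = thallium flux slope above the same plate's solvent-control mean plus 3 SD in both duplicate wells; inconclusive = duplicate wells that disagreed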;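 note: run without ouabain in cells lacking the KCC2 cotransporter; slope of fluorescence scaled to its starting value between 10 and 20 s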
# Active calls of the source: *; ? = inconclusive; · = not tested or not shown.
SMILES,ROMK mod,MDM2 E3 inh,DTT redox prof,PKD1 inh,p97 inhibitor,Cl transport mod,KCC2 secondary,KCC2 bumet counter,KCC2 sec2,HEK293 Tl flux,KCC2 retest ouab,HEK293 Tl flux2
S=c1[nH]nc(-c2ccncc2)n1/N=C/c1ccccc1,·,11,1,3,4,1.2,·,·,·,·,·,·
CCN(CC)CCN(Cc1cc2cc(C)c(C)cc2[nH]c1=O)C(=S)NCc1ccco1,-0.88,-3,0,-3,5,-0.63,·,·,·,·,·,·
Cc1cccc(NC(=O)c2snc3c(=O)[nH]cnc23)c1,-0.019,-30,1,-2,5,-0.92,·,·,·,·,·,·
Cc1cccc(C)c1-n1cccc1/C=C1/C(=N)N2C(=NC1=O)SN=C2S(C)(=O)=O,-2.3,-19,-1,0,-2,-4.5*,0.0074,0.0062,0.034,0.0065,0.015*,0.011
Cc1cc(C)nc(SC2=CS(=O)(=O)c3ccccc32)n1,0.56,4,1,0,-4,-0.081,·,·,·,·,·,·
CCC(C)(C)C1CCC(=NNC(=S)Nc2cccnc2)CC1 (centres undefined),-0.21,5,0,-6,0,24*,0.01,0.039*,0.034,0.022*,0.042*,0.013*
CN1CCN(C(=S)NC(=O)c2ccc(-c3ccccc3)cc2)CC1,0.71,-17,0,8,2,27*,0.03*,0.065*,?,0.034*,0.036*,0.038*
NC(=S)Nc1cccc2cccnc12,·,-4,2,-3,3,·,·,·,·,·,·,·
Cn1nc(C(=O)Nc2cccc(S(N)(=O)=O)c2)c2ccccc2c1=O,·,-10,·,·,0,·,·,·,·,·,·,·
C=CCn1c(Sc2nncn2C)nc2c1c(=O)[nH]c(=O)n2C,·,-21,3,-5,4,·,?,0.0068,0.028,0.0067,0.021,0.0098
Cc1noc(C)c1COC(=O)c1ccccc1NC(=O)c1ccco1,-0.62,-9,0,-6,3,-1.3,·,·,·,·,·,·
Cc1ccc(NC2=C(NC(=O)c3ccccc3)C(=O)c3ccccc3C2=O)cc1Cl,·,-9,2,2,-6,-0.86,·,·,·,·,·,·
NC(=O)N/N=C/c1ccc(-c2cccc(C(F)(F)F)c2)o1,0.055,-10,0,-2,4,-0.028,·,·,·,·,·,·
Cc1nc(NC(=S)NC(=O)c2ccccc2)sc1C,·,-13,·,·,10,46*,0.015*,0.06*,0.034,0.028*,0.037*,0.013*
Cn1nnc(NCc2cc(Br)ccc2OCc2ccccc2F)n1,-1.3,-13,7,0,2,-4.1*,0.0053,0.0031*,0.024*,0.006*,0.013*,0.0095
O=C(CS(=O)(=O)Cc1ccccc1)Nc1nc2c(s1)CCCC2,·,-6,-3,-2,2,-1.1,·,·,·,·,·,·
Cn1c(SCC(=O)N2CCCc3ccccc32)nc2cccnc21,·,4,2,-7,1,·,·,·,·,·,·,·
COc1cc(C2Nc3ccc4ncccc4c3C3=C2C(=O)CCC3)cc(OC)c1OC (centres undefined),1.1,5,-1,-9,10,-0.29,·,·,·,·,·,·
Cc1ccc(S(=O)(=O)NC(=S)NC2CCCCC2)cc1,0.03,-7,-1,2,-1,13*,0.016*,0.032*,0.037,?,0.034*,0.013
Cn1c(CSc2nc3ccccc3s2)nc2ccccc21,-1.6,-6,0,-3,-3,-4.4*,0.0059,0.0049,0.024*,0.007,?,0.01
CN(C)NC(=S)Nc1cccc(C(F)(F)F)c1,·,-9,·,·,10,0.2,·,·,·,·,·,·
CSc1nc(-c2ccccc2)nc(NC(=O)c2ccccc2)c1C(C)=O,0.27,-6,1,2,-1,-0.65,·,·,·,·,·,·
Cc1ccc(NC(=O)c2cc(-c3ccccc3)nn2-c2ccccc2)cc1,0.76,-5,0,-6,-1,0.27,·,·,·,·,·,·
Cc1cccc(-c2n[nH]c(=S)n2/N=C/C=C/c2ccco2)c1,·,-6,·,·,4,20*,0.0057,0.022*,0.029,0.018*,0.028*,0.016*

# Compound activity deposited in PubChem by several laboratories.
